Measurements taken from PubChem BioAssay AID504679 (The Scripps Research Institute Molecular Screening Center, 2011).
Active and inactive are the calls of the source.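 Rule for the calls: active = IC50 of 10 µM or lower; inactive = IC50 above 10 µM.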

system: E. coli V66 + T4 gene 2 phage, OD growth; test: E. coli RecBCD inhibitors, late-stage follow-up, counter-screen for AddAB inhibitor project, absorbance, V66 E. coli, dose response (AID 504679)
Summary of the method: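 Assay system: E. coli V66 bacteria. Measure: percent inhibition versus ciprofloxacin and DMSO wells. Controls: Ciprofloxacin-treated wells and DMSO-only wells. Compound dosing: 1:3 series, top 118.6 µM nominal. Schedule: 18 h at 37 °C. Replicates: triplicate. Probe or stimulus: mutant T4 phage, MOI 0.02. Technique: absorbance at 600 nm as bacterial growth measure.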

**Q.** For `CCn1cc(C(=O)O)c(=O)c2cnc(N3CCN(C(=S)Nc4ccccc4C(F)(F)F)CC3)nc21`, which IC50 is on record?
**A.** 103 µM (inactive)

**Q.** How did the IC50 turn out when `O=C(Nc1ncccn1)c1ccc([N+](=O)[O-])o1` was run?
**A.** > 119 µM (inactive)

**Q.** For `Cc1cccnc1NC(=O)c1ccc([N+](=O)[O-])o1`, which IC50 is on record?
**A.** > 119 µM (inactive)

**Q.** `Cc1ccc2nc(/C(C#N)=C\c3ccc([N+](=O)[O-])o3)[nH]c2c1` was tested. Which IC50 did it give?
**A.** > 119 µM (inactive)

**Q.** `O=C(Nc1ccc(N2CCOCC2)cc1)c1ccc([N+](=O)[O-])o1` was tested. Which IC50 did it give?
**A.** > 119 µM (inactive)

**Q.** How did the IC50 turn out when `C=CCn1c(Sc2ncc([N+](=O)[O-])s2)n[nH]c1=O` was run?
**A.** 46.5 µM (inactive)

**Q.** `N#Cc1c(NC(=O)c2ccc([N+](=O)[O-])o2)sc2c1CCC2` was tested. Which IC50 did it give?
**A.** > 119 µM (inactive)

**Q.** Which IC50 does the source give for `O=C(OCC(=O)c1cccs1)c1ccc([N+](=O)[O-])o1` here?
**A.** > 119 µM (inactive)

**Q.** With `NC(=O)c1ccsc1NC(=O)COC(=O)c1ccc([N+](=O)[O-])o1` as the molecule, how does the IC50 read?
**A.** > 119 µM (inactive)

**Q.** Which IC50 does the source give for `O=C(Nc1cccc(NC(=O)c2ccccc2Cl)c1)c1ccc([N+](=O)[O-])o1` here?
**A.** > 119 µM (inactive)

**Q.** How did the IC50 turn out when `CC(=O)Nc1ccc2nc(NC(=O)c3ccc([N+](=O)[O-])o3)sc2c1` was run?
**A.** > 119 µM (inactive)

**Q.** With `O=C(NCc1cccnc1)c1ccc([N+](=O)[O-])o1` as the molecule, how does the IC50 read?
**A.** 93.8 µM (inactive)
